Results taken from ChEMBL document CHEMBL1250501, “Anti-tubercular agents. Part 5: synthesis and biological evaluation of benzothiadiazine 1,1-dioxide based congeners” (Eur J Med Chem, 2010).
Converted amounts (≈) assume the structure as drawn. The source made the active and inactive calls. The rule behind the calls is not given here.

Assays:
Assay type in all cases: functional
Escherichia coli [1] = experiment: Antibacterial activity against Escherichia coli at 50 ug/ml after 18 hrs by cup plate method
In short: (§1)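 Agar well diffusion on Mueller-Hinton agar. Inoculum was adjusted to a 0.5 McFarland standard (about […] × 10⁸ CFU/mL) and swabbed over the plate three times, rotating about 60° each time, then the rim was swabbed. Compounds in DMSO went into duplicate 6 mm wells. Plates were incubated at 37 °C for 18 h and inhibition zone diameter read to the nearest mm. DMSO negative control; streptomycin and ciprofloxacin positive controls.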

Klebsiella pneumoniae [2] = experiment: Antibacterial activity against Klebsiella pneumoniae at 50 ug/ml after 18 hrs by cup plate method; in short: as §1
Pseudomonas aeruginosa [3] = experiment: Antibacterial activity against Pseudomonas aeruginosa at 50 ug/ml after 18 hrs by cup plate method; in short: as §1
Escherichia coli [4] = experiment: Antibacterial activity against Escherichia coli at 100 ug/ml after 18 hrs by cup plate method; conditions: read-out: DIZ; in short: as §1
Staphylococcus aureus [5] = experiment: Antibacterial activity against Staphylococcus aureus at 100 ug/ml after 18 hrs by cup plate method; conditions: read-out: DIZ; in short: as §1
Bacillus subtilis [6] = experiment: Antibacterial activity against Bacillus subtilis at 50 ug/ml after 18 hrs by cup plate method; in short: as §1
[7] = system: Mycobacterium tuberculosis; experiment: Antimycobacterial activity against Mycobacterium tuberculosis H37Rv after 3 to 4 weeks by broth microdilution assay
In short: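 MIC by broth microdilution on compounds active in a single-concentration primary screen. Plates incubated 3–4 weeks at 37 °C in a CO₂ incubator. Wells read visually for absence of growth turbidity.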

[8] = system: Staphylococcus epidermidis; experiment: Antibacterial activity against Staphylococcus epidermidis at 50 ug/ml after 18 hrs by cup plate method; in short: as §1
Staphylococcus aureus [9] = experiment: Antibacterial activity against Staphylococcus aureus at 50 ug/ml after 18 hrs by cup plate method; conditions: read-out: DIZ; in short: as §1
Pseudomonas aeruginosa [10] = experiment: Antibacterial activity against Pseudomonas aeruginosa at 100 ug/ml after 18 hrs by cup plate method; conditions: read-out: DIZ; in short: as §1
Candida albicans [11] = experiment: Antifungal activity against Candida albicans MTCC 227 at 100 ug/ml after 48 hrs by cup plate method; conditions: MTCC 227, 48 h, read-out: IZ
In short: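 Agar well (cup plate) diffusion on potato dextrose agar 39 g/L, with compounds dissolved in DMSO. Plates were incubated at 28 ± 2 °C for 48 h and inhibition zones measured to the nearest mm. Three replicates per treatment. Amphotericin B positive control; solvent control included.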

[12] = system: Staphylococcus epidermidis; experiment: Antibacterial activity against Staphylococcus epidermidis at 100 ug/ml after 18 hrs by cup plate method; conditions: read-out: DIZ; in short: as §1
Bacillus subtilis [13] = experiment: Antibacterial activity against Bacillus subtilis at 100 ug/ml after 18 hrs by cup plate method; conditions: read-out: DIZ; in short: as §1
Klebsiella pneumoniae [14] = experiment: Antibacterial activity against Klebsiella pneumoniae at 100 ug/ml after 18 hrs by cup plate method; conditions: read-out: DIZ; in short: as §1
Candida albicans [15] = experiment: Antifungal activity against Candida albicans MTCC 227 at 50 ug/ml after 48 hrs by cup plate method
In short: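 Agar well (cup plate) diffusion on potato dextrose agar 39 g/L. Compounds dissolved in DMSO and loaded into 6 mm wells. Incubated at 28 ± 2 °C for 48 h. Inhibition zone diameter measured to the nearest millimetre, three replicates per treatment. DMSO solvent as negative control, amphotericin B as positive control.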

O=[N+]([O-])c1ccc(CN2CCN(C3=NS(=O)(=O)c4ccccc4N3c3ccccc3)CC2)s1
diameter of the inhibition zone (DIZ) (Escherichia coli [1]): inactive | diameter of the inhibition zone (DIZ) (Klebsiella pneumoniae [2]): inactive | diameter of the inhibition zone (DIZ) (Pseudomonas aeruginosa [3]): inactive | zone of inhibition at 100 µg/mL (Escherichia coli [4]): 16 mm | zone of inhibition at 100 µg/mL (Staphylococcus aureus [5]): 12 mm | diameter of the inhibition zone (DIZ) (Bacillus subtilis [6]): inactive | MIC [7]: > 16 µg/mL | diameter of the inhibition zone (DIZ) [8]: inactive | zone of inhibition at 50 µg/mL (Staphylococcus aureus [9]): 9 mm | zone of inhibition at 100 µg/mL (Pseudomonas aeruginosa [10]): 12 mm | zone of inhibition at 100 µg/mL (Candida albicans [11]): 12 mm | zone of inhibition at 100 µg/mL [12]: 14 mm | zone of inhibition at 100 µg/mL (Bacillus subtilis [13]): 14 mm | zone of inhibition at 100 µg/mL (Klebsiella pneumoniae [14]): 13 mm | inhibition zone (IZ) (Candida albicans [15]): inactive

O=[N+]([O-])c1ccc(CN2CCN(C3=NS(=O)(=O)c4ccccc4N3c3ccccc3)CC2)o1
zone of inhibition at 50 µg/mL (Escherichia coli [1]; read-out: DIZ): 14 mm | diameter of the inhibition zone (DIZ) (Klebsiella pneumoniae [2]): inactive | zone of inhibition at 50 µg/mL (Pseudomonas aeruginosa [3]; read-out: DIZ): 10 mm | zone of inhibition at 100 µg/mL (Escherichia coli [4]): 20 mm | zone of inhibition at 100 µg/mL (Staphylococcus aureus [5]): 15 mm | diameter of the inhibition zone (DIZ) (Bacillus subtilis [6]): inactive | MIC [7]: 2 µg/mL (≈ 4.28 µM) | zone of inhibition at 50 µg/mL ([8]; read-out: DIZ): 15 mm | zone of inhibition at 50 µg/mL (Staphylococcus aureus [9]): 14 mm | zone of inhibition at 100 µg/mL (Pseudomonas aeruginosa [10]): 15 mm | zone of inhibition at 100 µg/mL (Candida albicans [11]): 11 mm | zone of inhibition at 100 µg/mL [12]: 20 mm | zone of inhibition at 100 µg/mL (Bacillus subtilis [13]): 19 mm | zone of inhibition at 100 µg/mL (Klebsiella pneumoniae [14]): 15 mm | inhibition zone (IZ) (Candida albicans [15]): inactive
